The record followed here is PubChem BioAssay AID493069 (Broad Institute, 2011).

Structures are written as SMILES. “And” between values parts separate entries of the source, which are not always exact repeats. Equal values may be shown once. Results filed as inconclusive are left out. The source made the active and inactive calls.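 How the source made its calls: active means growth-curve midpoint potency at or below a set limit tied to the top tested dose, or full inhibition throughout; inconclusive means flat partial inhibition between 30 and 70%, or poor fit; inactive means the rest.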

Tested on in the first assay: not listed separately
As to the kind of experiment: growth inhibition of resistant C. albicans with fluconazole, dose response, antifungal resistance reversal project, CaCi-8 resistant strain, dry powder, set 6 (AID 493069). To be noted: C. albicans CaCi-8 + fluconazole, Alamar Blue, 48 h; at 2.6 µM (top of the series). In a few lines: (§1)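 Assay system: Fluconazole-resistant Candida albicans isolate CaCi-8 | Quantity: Fungal inoculum at starting OD600 of 0.00015 | Medium: MOPS-buffered RPMI 1640 defined medium plus Pen/Strep | Also added: Fluconazole at 8 µg/mL in the growth medium | Times: Compound exposure 48 h 37 °C, Alamar Blue 2 h RT | Signal: Alamar Blue fluorescence, Ex 544/Em 590 nm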
(In general: Resazurin is reduced to fluorescent resorufin, in cell work by metabolically active cells.)
Regarding `COc1ccc2c(c1)c1nc3n(c(=O)c1n2CC(=O)N1CCC(C)CC1)CCS3`, the growth change, negative = inhibition was -12.4% (inactive).

Staying with this assay, now noted: C. albicans CaCi-8 + fluconazole, Alamar Blue, 48 h; at 26 µM (top of the series).
On to `O=C(Cn1c2ccc(F)cc2c2nc3n(c(=O)c21)CCS3)N1CCCCC1`, for which the growth change, negative = inhibition is -17% (inactive).
For the compound `O=C(Cn1c2ccccc2c2nc3n(c(=O)c21)CCCS3)c1ccc(F)cc1`, the growth change, negative = inhibition is -20.3% (inactive).
Still for that read-out and setting: the value for `CCN(CC)C(=O)Cn1c2ccccc2c2nc3n(c(=O)c21)CCS3` was 10.7% (inactive); that for `O=C(Cn1c2ccc(F)cc2c2nc3n(c(=O)c21)CCS3)N1CCCC1` was -25.5% (inactive); that for `O=C(Cn1c2ccccc2c2nc3n(c(=O)c21)CCS3)NCCc1ccc(Cl)cc1` was -16.6% (inactive).
Same read-out and setting: the value for `CCN(CC)C(=O)Cn1c2ccc(F)cc2c2nc3n(c(=O)c21)CCS3` was 3.38% (inactive); that for `O=C(Cn1c2ccc(F)cc2c2nc3n(c(=O)c21)CCS3)N1CCCCCC1` was -36.1% (inactive).

The next assay has as its system C. albicans CaCi-8 + fluconazole, Alamar Blue, 48 h. Described as above.
Conditions: not given
In a few lines:
as §1
As for `COC(=O)Cn1nc(-c2ccccc2)c2ccccc21`, the AC50 was 4.99 µM.
As to `O=C(Cn1c2ccccc2c2nc3n(c(=O)c21)CCS3)N1CCOCC1`, the AC50 is 4.83 µM.
Still for that read-out and setting: the value for `CC1CCN(C(=O)Cn2c3ccccc3c3nc4n(c(=O)c32)CCS4)CC1` was 5.56 µM.
On the same count and under the same terms, next, `O=C(Cn1c2ccccc2c2nc3n(c(=O)c21)CCS3)N1CCCC1`: 1.43 µM and 6.75 µM; `COC(=O)Cn1nc(-c2ccc(Cl)cc2)c2ccccc21`: 15.8 µM; `O=C(Cn1c2ccccc2c2ccncc21)N1CCCCC1`: 26.2 µM.
On to `O=C(O)Cn1nc(-c2ccccc2)c2ccccc21`, for which the AC50 was > 26 µM (inactive).
The same measure, in the same setting: the value for `CC1CCN(C(=O)Cn2c3ccc(F)cc3c3nc4n(c(=O)c32)CCCS4)CC1` was 22.9 µM; that for `O=c1c2[nH]c3ccccc3c2nc2n1CCS2` was 17.6 µM; that for `COC(=O)Cn1nc(-c2ccc(C)cc2)c2ccccc21` was 13.8 µM.
For `O=C(Cn1c2ccccc2c2nc3n(c(=O)c21)CCS3)N1CCCCC1`, the AC50 was 3.88 µM.
On the same count and under the same terms, the value for `O=c1c2[nH]c3ccc(F)cc3c2nc2n1CCS2` was 5.76 µM.

Usually AC50 stands for the concentration at which the activity in the assay is half-maximal.
